Converted amounts (≈) assume the structure as drawn. A value given as a limit tells only on which side of the number the result lay.

For assay [1], the target named is T1, Neutrophil elastase (Homo sapiens) (UniProt P08246).
T1 sequence (whole entry): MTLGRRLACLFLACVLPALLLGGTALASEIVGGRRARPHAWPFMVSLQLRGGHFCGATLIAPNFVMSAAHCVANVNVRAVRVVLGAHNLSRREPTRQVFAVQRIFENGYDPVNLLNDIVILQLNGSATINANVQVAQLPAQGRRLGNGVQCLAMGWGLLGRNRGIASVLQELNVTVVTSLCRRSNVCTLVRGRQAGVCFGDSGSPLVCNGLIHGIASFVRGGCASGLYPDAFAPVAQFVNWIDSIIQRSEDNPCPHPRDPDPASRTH
Description: Inhibition of human neutrophil elastase at 5 uM after 15 mins. In a few lines: (§1)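 Single-point screen: each enzyme incubated with inhibitor at 37 °C, then residual activity measured. Inhibition below 5% was scored as no inhibition.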

In assay [2] the target is Chymotrypsin-like elastase family member 1 (Sus scrofa) (UniProt P00772). Description: Inhibition of porcine pancreatic elastase at 5 uM after 15 mins. In outline:
as §1

Assay [3] in a line: Inhibition of trypsin at 5 uM after 15 mins. In a few lines: as §1
Assay [4] has as its system LoVo. Description: Antiproliferative activity against human LoVo cells assessed as growth inhibition at 100 ug/ml after 72 hrs. Format: functional.
The next assay concerns A549. Put plainly: Antiproliferative activity against human A549 cells assessed as growth inhibition at 100 ug/ml after 72 hrs. Format: functional. The settings on record: A549, 72 h.
The nature of assay [5]: Ratio of dissociation of enzyme-inhibitor-substrate complex to Ki for chymotrypsin.
The test system of assay [6] is LoVo. Put plainly: Antiproliferative activity against human multidrug-resistant LoVo cells assessed as growth inhibition at 100 ug/ml after 72 hrs. The assay is classed as functional.
The subject of assay [7] is MCF7. Description: Antiproliferative activity against human MCF7 cells assessed as growth inhibition at 100 ug/ml after 72 hrs. The assay is classed as functional. The settings on record: MCF7, 72 h.
The subject of assay [8] is LoVo. Put plainly: Antiproliferative activity against human LoVo cells after 72 hrs. Format: functional, cell-based.
Assay [9] has as its system MCF7. Put plainly: Antiproliferative activity against human MCF7 cells after 72 hrs. The settings on record: MCF7, 72 h. The assay is classed as functional, cell-based.

Chymotrypsin-like elastase family member 1 (Sus scrofa), sequence (P00772 whole entry): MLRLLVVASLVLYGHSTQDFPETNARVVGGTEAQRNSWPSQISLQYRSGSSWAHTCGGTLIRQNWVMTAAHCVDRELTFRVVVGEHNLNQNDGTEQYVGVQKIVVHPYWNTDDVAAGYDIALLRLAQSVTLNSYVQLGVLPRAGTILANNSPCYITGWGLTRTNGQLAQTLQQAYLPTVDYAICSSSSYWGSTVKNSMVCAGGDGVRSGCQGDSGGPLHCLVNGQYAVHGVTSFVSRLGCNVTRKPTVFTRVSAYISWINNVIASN

A word on the inhibition: it is the change of the read-out against control, counted positive when it falls. For `CCC[C@@H](NC(=O)OCc1ccccc1)P(=O)(Oc1cccc(C)c1C)Oc1cccc(C)c1C`, the inhibition in [1] and in assay [2] was < 5% each time.
Turning to `CCC(NC(=O)OCc1ccccc1)P(=O)(Oc1ccc(C)cc1)Oc1ccc(C)cc1` (centres undefined), the inhibition in assay [1] and in [2] was < 5% in each case.
In the case of `COc1ccc(OP(=O)(Oc2ccc(OC)cc2)[C@@H](CC(C)C)NC(=O)OCc2ccccc2)cc1`, the inhibition in assay [1] was < 5%.
As for `CCC[C@@H](NC(=O)OCc1ccccc1)P(=O)(Oc1cc(C)cc(C)c1C)Oc1cc(C)cc(C)c1C`, the inhibition in assay [1] and in [2] was < 5% in each case.
On to `C[C@@H](NC(=O)OCc1ccccc1)P(=O)(Oc1ccccc1)Oc1ccccc1`, for which the inhibition in assay [3] and in assay [2] was < 5% throughout.
Turning to `CC(C)[C@@H](NC(=O)OCc1ccccc1)P(=O)(Oc1ccccc1)Oc1ccccc1`, the inhibition in assay [3], in [1] and in [2] was < 5% in each case.
As to `CSc1ccc(OP(=O)(Oc2ccc(SC)cc2)[C@@H](C)NC(=O)OCc2ccccc2)cc1`, the inhibition in assay [3] and in assay [2] was < 5% throughout.
For `CCC[C@@H](NC(=O)OCc1ccccc1)P(=O)(Oc1cc(C)c(C)c(C)c1)Oc1cc(C)c(C)c(C)c1`, the inhibition in assay [3], in assay [1] and in assay [2] was < 5% each time.
In the case of `CC(C)[C@@H](NC(=O)OCc1ccccc1)P(=O)(Oc1ccc(C(C)(C)CC(C)(C)C)cc1)Oc1ccc(C(C)(C)CC(C)(C)C)cc1`, the inhibition in assay [3], in assay [1] and in [2] was < 5% throughout.
Regarding `COC(=O)c1ccc(OP(=O)(Oc2ccc(C(=O)OC)cc2)[C@@H](CC(C)C)NC(=O)OCc2ccccc2)cc1`, the inhibition at 100 µg/mL in the assay with LoVo [4] was determined as 22%; in the assay on A549, 3%; in the assay on LoVo [6] it was 6%; in the assay on MCF7 [7], 8%. Besides, the Ratio in [5] is < 50 M⁻¹ s⁻¹.
As usually defined, the IC50 is the concentration at which inhibition is half-maximal. In the assay on LoVo [8], `CCC(NC(=O)OCc1ccccc1)P(=O)(Oc1ccc(C(=O)OC)cc1)Oc1ccc(C(=O)OC)cc1` (centres undefined) displayed an IC50 of 73 µg/mL (≈ 135 µM). Besides, the figures for the inhibition at 100 µg/mL in the assay with A549, in the assay on LoVo [6] and in the assay on MCF7 [7] were 31%, 38% and 49%, respectively. Also, the Ratio in assay [5] turned out to be 1070 M⁻¹ s⁻¹.
Take `CSc1ccc(OP(=O)(Oc2ccc(SC)cc2)[C@@H](CC(C)C)NC(=O)OCc2ccccc2)cc1`: the inhibition in assay [2] is < 5%.
For the molecule `CCc1ccc(OP(=O)(Oc2ccc(CC)cc2)[C@@H](C)NC(=O)OCc2ccccc2)cc1`, the inhibition in [3] and in [2] was < 5% in each case.
`CC(C)[C@@H](NC(=O)OCc1ccccc1)P(=O)(Oc1ccc(C(C)(C)C)cc1)Oc1ccc(C(C)(C)C)cc1`: the inhibition in assay [3] and in assay [2] was < 5% throughout.
As to `COC(=O)c1ccc(OP(=O)(Oc2ccc(C(=O)OC)cc2)[C@H](NC(=O)OCc2ccccc2)C(C)C)cc1`, the figures for the concentration for half-maximal inhibition (IC50) in the assay with LoVo [8] and with MCF7 [9] were 32 µg/mL (≈ 57.6 µM) and 47 µg/mL (≈ 84.6 µM), respectively. For the same molecule, the inhibition at 100 µg/mL with A549 is 46%; in the assay with LoVo [6], 54%. Moreover, the inhibition in assay [2] is < 5%. Moreover, the Ratio in assay [5] is < 50 M⁻¹ s⁻¹.
For `CCC(NC(=O)OCc1ccccc1)P(=O)(Oc1ccc(C(C)(C)C)cc1)Oc1ccc(C(C)(C)C)cc1` (centres undefined), the inhibition in assay [1] and in assay [2] was < 5% in each case.
As for `Cc1ccc(C)c(OP(=O)(Oc2cc(C)ccc2C)[C@@H](CC(C)C)NC(=O)OCc2ccccc2)c1`, the inhibition in assay [1] was < 5%.
As for `CC(C)(C)C(=O)Oc1ccc(S(=O)(=O)Nc2ccccc2C(=O)NCC(=O)O)cc1` [SIVELESTAT], the inhibition at 100 µg/mL in the assay on LoVo [4] is 20%; in the assay with LoVo [6] it was 15%; with MCF7 [7], 61%.
Consider `CCc1ccc(OP(=O)(Oc2ccc(CC)cc2)[C@H](NC(=O)OCc2ccccc2)C(C)C)cc1`, for which the inhibition in assay [3] was < 5%.
Consider `CCC(NC(=O)OCc1ccccc1)P(=O)(Oc1ccc(C(C)C)cc1)Oc1ccc(C(C)C)cc1` (centres undefined), for which the inhibition in [3] is < 5%.
In the case of `CCCC[C@@H](NC(=O)OCc1ccccc1)P(=O)(Oc1ccc(SC)cc1)Oc1ccc(SC)cc1`, the inhibition in assay [1] and in [2] was < 5% throughout.
For `CCC[C@@H](NC(=O)OCc1ccccc1)P(=O)(Oc1ccc(OC)cc1)Oc1ccc(OC)cc1`, the inhibition in [1] and in [2] was < 5% throughout.
`Cc1ccccc1OP(=O)(Oc1ccccc1C)[C@@H](CC(C)C)NC(=O)OCc1ccccc1`: the inhibition in [2] was < 5%.
With `CCCC[C@@H](NC(=O)OCc1ccccc1)P(=O)(Oc1ccc(C(C)(C)C)cc1)Oc1ccc(C(C)(C)C)cc1`, the inhibition in assay [3] is < 5%.
For the molecule `COc1ccc(OP(=O)(Oc2ccc(OC)cc2)[C@H](NC(=O)OCc2ccccc2)C(C)C)cc1`, the inhibition in [3] was < 5%.
With `CCc1ccc(OP(=O)(Oc2ccc(CC)cc2)C(CC)NC(=O)OCc2ccccc2)cc1` (centres undefined), in assay [2], the inhibition is < 5%.
In the case of `CCCC[C@@H](NC(=O)OCc1ccccc1)P(=O)(Oc1ccc(C(=O)OC)cc1)Oc1ccc(C(=O)OC)cc1`, the Ratio in [5] was < 50 M⁻¹ s⁻¹.
With `CCC(NC(=O)OCc1ccccc1)P(=O)(Oc1ccc(C)c(C)c1)Oc1ccc(C)c(C)c1` (centres undefined), the inhibition in [1] and in assay [2] was < 5% in each case.
With `CC(C)C[C@@H](NC(=O)OCc1ccccc1)P(=O)(Oc1ccc(Cl)cc1)Oc1ccc(Cl)cc1`, the inhibition in assay [2] was < 5%.
For `CC(C)[C@@H](NC(=O)OCc1ccccc1)P(=O)(Oc1ccc(S(C)(=O)=O)cc1)Oc1ccc(S(C)(=O)=O)cc1`, the inhibition at 100 µg/mL was 15% in the assay with LoVo [4], 5% in the assay with A549 and 19% in the assay with MCF7 [7]. In assay [5], the Ratio came to 707 M⁻¹ s⁻¹.
For `CSc1ccc(OP(=O)(Oc2ccc(SC)cc2)[C@H](NC(=O)OCc2ccccc2)C(C)C)cc1`, in [2], the inhibition is < 5%.
With `CC(C)c1ccc(OP(=O)(Oc2ccc(C(C)C)cc2)[C@@H](C)NC(=O)OCc2ccccc2)cc1`, the inhibition in assay [3] and in assay [2] was < 5% each time.
As to `COC(=O)c1ccc(OP(=O)(Oc2ccc(C(=O)OC)cc2)[C@@H](C)NC(=O)OCc2ccccc2)cc1`, the 50% inhibitory concentration (IC50) came to 47 µg/mL (≈ 89.1 µM) in the assay with LoVo [8] and 40 µg/mL (≈ 75.8 µM) in the assay with MCF7 [9]. The inhibition at 100 µg/mL was 25% in the assay with A549 and 46% in the assay on LoVo [6]. In assay [5], the Ratio stood at 1530 M⁻¹ s⁻¹.
As for `Cc1ccc(C)c(OP(=O)(Oc2cc(C)ccc2C)[C@H](NC(=O)OCc2ccccc2)C(C)C)c1`, the inhibition in [3], in assay [1] and in [2] was < 5% in each case.
Regarding `CCC[C@@H](NC(=O)OCc1ccccc1)P(=O)(Oc1ccc(C(=O)OC)cc1)Oc1ccc(C(=O)OC)cc1`, the half-maximal inhibitory concentration (IC50) came out at 47 µg/mL (≈ 84.6 µM) in the assay on LoVo [8] and 52 µg/mL (≈ 93.6 µM) in the assay on MCF7 [9]. In addition, the results for the inhibition at 100 µg/mL with A549 and with LoVo [6] were 40% and 47%, respectively. Besides, in assay [5], the Ratio is < 50 M⁻¹ s⁻¹.
For `CCC(NC(=O)OCc1ccccc1)P(=O)(Oc1ccc(Cl)cc1)Oc1ccc(Cl)cc1` (centres undefined), in assay [5], the Ratio is < 50 M⁻¹ s⁻¹.
Consider `CC(C)c1ccc(OP(=O)(Oc2ccc(C(C)C)cc2)[C@H](NC(=O)OCc2ccccc2)C(C)C)cc1`, for which the inhibition in assay [3], in [1] and in assay [2] was < 5% each time.
As to `CCCC[C@@H](NC(=O)OCc1ccccc1)P(=O)(Oc1ccccc1)Oc1ccccc1`, the inhibition in assay [3] and in [2] was < 5% each time.
Turning to `CCC(NC(=O)OCc1ccccc1)P(=O)(Oc1ccccc1)Oc1ccccc1` (centres undefined), the inhibition in assay [2] was < 5%.
As to `C[C@@H](NC(=O)OCc1ccccc1)P(=O)(Oc1ccc(C(C)(C)C)cc1)Oc1ccc(C(C)(C)C)cc1`, the inhibition in [3] is < 5%.

For the origin of these results see ChEMBL document CHEMBL1681697, “Simple phosphonic inhibitors of human neutrophil elastase” (Bioorg Med Chem Lett, 2011).
